Data as given in ChEMBL document CHEMBL4251659, “Anti-Influenza Triterpene Saponins from the Bark of Burkea africana” (J Nat Prod, 2018).

Key:
Influenza A virus H3N2 = assay: Antiviral activity against Influenza A virus H3N2 A/Hong Kong/68 infected in MDCK cells assessed as inhibition of virus-induced cytopathic effect after 48 hrs; assay type: functional, organism-based
How it was run: (§1)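 Run on 2-day-old confluent MDCK monolayers. Test concentrations reached a maximum of 100 μM for pure compounds and 100 μg/mL for extracts or fractions. Virus input gave complete CPE at 48 h post-infection, when inhibition was scored. Each concentration was tested twice. IC50 (50% inhibition of virus-induced CPE) is the mean of at least three experiments.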

Influenza A virus = assay: Antiviral activity against Influenza A virus H1N1 A/Jena/8178/09 infected in MDCK cells assessed as inhibition of virus-induced cytopathic effect after 48 hrs; assay type: functional, organism-based; how it was run: as §1
[1] = Selectivity index, ratio of CC50 for MDCK cells to IC50 for Influenza A virus H3N2 A/Hong Kong/68 infected in MDCK cells; assay type: toxicity, cell-based; conditions: dog, read-out: Ratio CC50/IC50
How it was run: (§2)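 SI was calculated as CC50/IC50. CC50 was measured on 2-day-old confluent MDCK monolayers 72 h after sample addition, at a maximum of 100 μM for compounds or 100 μg/mL for extracts or fractions, with each concentration tested twice. IC50 came from the 48 h CPE inhibition assay. Both are means of at least three experiments.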

[2] = Selectivity index, ratio of CC50 for MDCK cells to IC50 for Influenza A virus H1N1 A/Jena/8178/09 infected in MDCK cells; assay type: toxicity, cell-based; conditions: dog, read-out: Ratio CC50/IC50; how it was run: as §2

With `C=C(C)[C@@H]1CC[C@]2(C(=O)O)CC[C@]3(C)[C@H](CC[C@@H]4[C@@]5(C)C[C@@H](O)[C@H](O[C@@H]6O[C@H](CO)[C@@H](O)[C@H](O)[C@H]6O[C@@H]6OC[C@@H](O)[C@H](O)[C@H]6O)C(C)(C)[C@@H]5CC[C@]43C)[C@@H]12` the IC50 (Influenza A virus H3N2) was “Not Active”.
With `C[C@H]1O[C@@H](O[C@H]2[C@H](O)[C@@H](O[C@@H]3OC[C@@H](O)[C@H](O)[C@H]3O)[C@H](O[C@H]3[C@H](O)C[C@]4(C)[C@H]5CC=C6[C@@H]7CC(C)(C)CC[C@]7(C(=O)O)CC[C@@]6(C)[C@]5(C)CC[C@H]4C3(C)C)O[C@@H]2CO)[C@@H](O)[C@@H](O)[C@@H]1O` the IC50 (Influenza A virus) was “Not Active”.
With `CC1(C)C[C@H]2C3=CC[C@@H]4[C@@]5(C)CC[C@H](O)C(C)(C)[C@@H]5CC[C@@]4(C)[C@]3(C)CC[C@@]2(C(=O)O)C[C@H]1OC(=O)/C=C/c1ccccc1` the selectivity ratio [1] was greater than 11 and the selectivity ratio [2] was greater than 15.
With `C=C(C)[C@@H]1CC[C@]2(C(=O)O)CC[C@]3(CO)[C@H](CC[C@@H]4[C@@]5(C)C[C@@H](O)[C@H](O[C@@H]6O[C@H](CO)[C@@H](O)[C@H](O)[C@H]6O[C@@H]6O[C@H](CO)[C@@H](O)[C@H](O)[C@H]6O)C(C)(C)[C@@H]5CC[C@]43C)[C@@H]12` the IC50 (Influenza A virus H3N2) was “Not Active”.
In the case of `C=C(C)[C@@H]1CC[C@]2(C(=O)O)CC[C@]3(CO)[C@H](CC[C@@H]4[C@@]5(C)C[C@@H](O)[C@H](O)C(C)(C)[C@@H]5CC[C@]43C)[C@@H]12`, the IC50 (Influenza A virus H3N2) is reported as “Not Active”.
For `C=C(C)[C@@H]1CC[C@]2(C(=O)O)CC[C@]3(CO)[C@H](CC[C@@H]4[C@@]5(C)C[C@@H](O)[C@H](O[C@@H]6O[C@H](CO)[C@@H](O)[C@H](O)[C@H]6O[C@@H]6OC[C@@H](O)[C@H](O)[C@H]6O)C(C)(C)[C@@H]5CC[C@]43C)[C@@H]12`, the IC50 (Influenza A virus H3N2) was “Not Active” and the IC50 (Influenza A virus) was “Not Active”.
In the case of `CC1(C)C[C@H]2C3=CC[C@@H]4[C@@]5(C)C[C@@H](O)[C@H](O)C(C)(C)[C@@H]5CC[C@@]4(C)[C@]3(C)CC[C@@]2(C(=O)O)C[C@H]1OC(=O)/C=C/c1ccccc1`, the selectivity ratio [1] is reported as greater than 9 and the selectivity ratio [2] is reported as greater than 14.
For `C=C(C)[C@@H]1CC[C@]2(C(=O)O)CC[C@]3(C)[C@H](CC[C@@H]4[C@@]5(C)C[C@@H](O)[C@H](O)C(C)(C)[C@@H]5CC[C@]43C)[C@@H]12` [ALPHITOLIC ACID], the IC50 (Influenza A virus H3N2) was “Not Active” and the IC50 (Influenza A virus) was “Not Active”.
In the case of `CC1(C)CC[C@]2(C(=O)O)CC[C@]3(C)C(=CC[C@@H]4[C@@]5(C)C[C@@H](O)[C@H](O)C(C)(C)[C@@H]5CC[C@]43C)[C@@H]2C1` [MASLINIC ACID], the IC50 (Influenza A virus H3N2) is reported as “Not Active” and the IC50 (Influenza A virus) is reported as “Not Active”.
